Experimental data as given in ChEMBL document CHEMBL5674882, “Benzolactam-related compounds promote apoptosis of HIV-infected human cells via protein kinase C-induced HIV latency reversal” (J Biol Chem, 2019).
Active and inactive are the calls of the source. No cut-off for these calls is given here.

Tests used:
U1 [1] = test: Induction of apoptosis in human U1 cells at 1 uM incubated for 48 hrs by propidium iodide/annexin-V staining based flow cytometry (reference value: 3.16%); format: functional
J-Lat 6.3 [2] = test: Induction of apoptosis in human J-Lat 6.3 cells assessed as caspase-3 activation at 10 nM incubated for 24 hrs by flow cytometry (reference value: 2.43%); format: functional
How it was run: (§1)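 Cells fixed in 1% paraformaldehyde, permeabilized, stained 30 min on ice with anti-active caspase-3 mAb, and analysed by flow cytometry. Three independent experiments.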

U1 [3] = test: Induction of apoptosis in human U1 cells assessed as caspase-3 activation at 10 nM incubated for 24 hrs by flow cytometry (reference value: 1.86%); format: functional; how it was run: as §1
U1 [4] = test: Induction of apoptosis in human U1 cells assessed as caspase-3 activation at 10 nM incubated for 24 hrs by flow cytometry; format: functional; how it was run: as §1
Jurkat = test: Induction of apoptosis in human Jurkat cells assessed as caspase-3 activation at 10 nM incubated for 24 hrs by flow cytometry; format: functional; how it was run: as §1
ACH-2 cell line [5] = test: Induction of apoptosis in human ACH-2 cells at 1 uM incubated for 48 hrs after pre-incubated for 2 hrs with 20 uM caspase inhibitor Q-VD-Oph by propidium iodide/annexin-V staining based flow cytometry; format: functional, cell-based
How it was run: (§2)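 ACH-2 or U1 cells pretreated 2 h with 20 µM pan-caspase inhibitor Q-VD-Oph, then exposed to 1 µM compound for 48 h. Annexin-V/PI staining by flow cytometry; apoptotic proportions compared with and without Q-VD-Oph. Mean ± S.D.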

U-937 = test: Induction of apoptosis in human U-937 cells assessed as caspase-3 activation at 10 nM incubated for 24 hrs by flow cytometry; format: functional; how it was run: as §1
[6] = molecular target: T1, Protein kinase C (PKC) (Homo sapiens) (UniProt O94806+P41743+P17252+P05129+Q05655+P05771+Q05513+Q02156+P24723+Q15139+Q04759); test: Induction of apoptosis in CCL19-induced human CD4+ T-cells infected with latent HIV-1 assessed as caspase-3 activation at 100 nM incubated for 48 hrs in presence of 2 uM ionomycin by incubated for 48 hrs by FACS; format: cell-based; details: CD4+ T cell, filed as activator
How it was run: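 Latency model: healthy-donor CD4+ T-cells given 100 nM CCL19 for 2 days, infected with HIV-1 NL4-3, kept 5 days in IL-2. Stimulated 2 days with 1 µM drug or 100 nM PMA plus 2 µM ionomycin. Cells fixed and permeabilized, co-stained with anti-p24 and anti-active caspase-3 mAbs; active caspase-3 read by flow cytometry separately in p24+ and p24− cells. Two donors.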

ACH-2 cell line [7] = test: Induction of apoptosis in human ACH-2 cells at 1 uM incubated for 48 hrs by propidium iodide/annexin-V staining based flow cytometry (reference value: 3.16%); format: functional
J-Lat 6.3 [8] = test: Induction of apoptosis in human J-Lat 6.3 cells at 1 uM incubated for 48 hrs by propidium iodide/annexin-V staining based flow cytometry (reference value: 3.16%); format: functional
ACH-2 cell line [9] = test: Induction of apoptosis in human ACH-2 cells assessed as caspase-3 activation at 10 nM incubated for 24 hrs by flow cytometry; format: functional; how it was run: as §1
U1 [10] = test: Induction of apoptosis in human U1 cells at 1 uM incubated for 48 hrs after pre-incubated for 2 hrs with 20 uM caspase inhibitor Q-VD-Oph by propidium iodide/annexin-V staining based flow cytometry; format: functional, cell-based; how it was run: as §2
[11] = molecular target: T1, Protein kinase C (PKC) (Homo sapiens); test: Activation of PKC in CCL19-induced human CD4+ T-cells infected with latent HIV-1 assessed as reversal of HIV-1 latency by measuring increase in p24 antigen level at 100 nM incubated for 48 hrs in presence of 2 uM ionomycin by chemiluminescent enzyme immunoassay; format: cell-based; details: CD4+ T cell, filed as activator
J-Lat 6.3 (Homo sapiens) = test: Induction of apoptosis in human J-Lat 6.3 cells at 1 uM incubated for 48 hrs after pre-incubated for 2 hrs with 20 uM caspase inhibitor Q-VD-Oph by propidium iodide/annexin-V staining based flow cytometry
[12] = Induction of apoptosis in human CEM A3.01 cells assessed as caspase-3 activation at 10 nM incubated for 24 hrs by flow cytometry; format: functional; how it was run: as §1
ACH-2 cell line [13] = test: Induction of apoptosis in human ACH-2 cells assessed as cleaved-PARP level at 10 nM incubated for 24 hrs by flow cytometry (reference value: 1.64%); format: functional
How it was run: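 Cells fixed, permeabilized, stained on ice with anti-cleaved PARP (Asp-214) mAb; % cleaved-PARP cells by flow cytometry. Means ± S.D. of three independent experiments.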

J-Lat 6.3 [14] = test: Induction of apoptosis in human J-Lat 6.3 cells assessed as caspase-3 activation at 10 nM incubated for 24 hrs by flow cytometry; format: functional; how it was run: as §1

Compound: CCCCCCCCCCCCCC(=O)O[C@@H]1[C@@H](C)[C@@]2(O)[C@@H](C=C(CO)C[C@]3(O)C(=O)C(C)=C[C@@H]23)[C@@H]2C(C)(C)[C@]12OC(C)=O [PHORBOL MYRISTATE ACETATE]
- Activity (U1 [1]): 28.7%
- Activity (J-Lat 6.3 [2]): 19.9%
- Activity (U1 [3]): 8.06%
- Activity (U1 [4]): 33.6%
- Activity (Jurkat): 2.03%
- Activity (ACH-2 cell line [5]): inactive
- Activity (U-937): 1.02%
- Activity [6]: Active
- Activity (ACH-2 cell line [7]): 40.3%
- Activity (J-Lat 6.3 [8]): 15.2%
- Activity (ACH-2 cell line [9]): 27%
- Activity (U1 [10]): inactive
- Activity [11]: Active
- Activity (J-Lat 6.3 (Homo sapiens)): inactive
- Activity [12]: 2.39%
- Activity (ACH-2 cell line [13]): 21.7%
- Activity (J-Lat 6.3 [14]): 12.9%
